# Test results published in ChEMBL document CHEMBL3763021 (Eur J Med Chem, 2016).
# Test system: not listed separately
# Experiment: Clearance in Sprague-Dawley rat at 5 mg/kg, po by LC/MS/MS analysis
# Assay type: ADME, organism-based
# Settings: in vivo
# How it was run: (§1)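 Male SD rats, 180–240 g, 3 per compound; single dose of 1 mg/kg iv or 5 mg/kg po, dosing volume 5 mL/kg. Blood was sampled from 2 min to 24 h and centrifuged at 4 °C. Plasma underwent protein precipitation, then LC/MS/MS in SRM mode with an internal standard. Parameters were derived by noncompartmental analysis.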
row,SMILES,CL/F [L/h/kg]
1,Cc1ccc(CN2CCOCC2)cc1NC(=O)c1ccc(Nc2nccc(-c3ccc(OC(F)(F)F)cc3)n2)cn1,7.41
2,CS(=O)(=O)c1ccc(C(=O)Nc2ccc(Cl)c(-c3ccccn3)c2)c(Cl)c1 [VISMODEGIB],0.281

# Test system: Mus musculus
# Experiment: Toxicity in BALB/C mouse xenografted with human LS174T cells assessed as mortality at 75 mg/kg, bid administered for 10 days
# Assay type: organism-based
# Settings: in vivo, 240 h
# How it was run: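 Male BALB/C nude mice (18–20 g) kept under SPF conditions. LS-174T cells at 2.5×10^7 cells/mL injected subcutaneously into the right flank. Once tumors reached about 100 mm3, mice were randomized to groups of 6 (vehicle group n = 9) and dosed orally once or twice daily for 10 days. Controls received solvent. Body weight and tumor volume were measured twice weekly and deaths recorded.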
row,SMILES,Activity
1,CS(=O)(=O)c1ccc(C(=O)Nc2ccc(Cl)c(-c3ccccn3)c2)c(Cl)c1 [VISMODEGIB],Non-toxic

# Test system: not listed separately
# Experiment: Cmax in Sprague-Dawley rat at 5 mg/kg, po by LC/MS/MS analysis
# Assay type: ADME, organism-based
# Design: dose 5 mg/kg, route oral
# Settings: in vivo
# How it was run: as §1
row,SMILES,Cmax [µg/mL]
1,Cc1ccc(CN2CCOCC2)cc1NC(=O)c1ccc(Nc2nccc(-c3ccc(OC(F)(F)F)cc3)n2)cn1,0.137
2,CS(=O)(=O)c1ccc(C(=O)Nc2ccc(Cl)c(-c3ccccn3)c2)c(Cl)c1 [VISMODEGIB],3.64

# Test system: not listed separately
# Experiment: Inhibition of Sonic-induced hedgehog signalling in mouse NIH3T3 cells after 48 hrs by Gli-luciferase reporter assay
# Assay type: cell-based
# Settings: NIH3T3, 48 h
# How it was run: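 NIH3T3 cells stably carrying a Gli-luciferase reporter were kept in DMEM with 10% FBS and 1 µg/mL puromycin, then seeded at 2×10^4 cells/well overnight at 37 °C. Compounds at 0.05–300 nM (8 concentrations) were added in medium with 0.5% FBS and 0.7 µg/mL Sonic Hh agonist, n=4 wells, for 48 h. Readout was the Firefly/Renilla luciferase ratio in lysates.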
row,SMILES,IC50 [µM]
1,Cc1ccc(CN2CCOCC2)cc1NC(=O)c1ccc(Nc2nccc(-c3ccc(OC(F)(F)F)cc3)n2)cn1,0.00069
2,CS(=O)(=O)c1ccc(C(=O)Nc2ccc(Cl)c(-c3ccccn3)c2)c(Cl)c1 [VISMODEGIB],0.0072

# Test system: LS174T
# Experiment: Antiproliferative activity against human LS174T cells after 72 hrs by CellTiter-Glo luminescent cell viability assay
# Assay type: functional, cell-based
# Settings: not given
# How it was run: (§2)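 Cells were grown in DMEM with 10% FBS, seeded at a density suited to each line, and left 24 h at 37 °C. Compounds were prepared in DMSO, diluted in medium over a concentration series starting at 100 µM, and applied for 72 h. CellTiter-Glo reagent was added for 30 min at room temperature before reading luminescence. IC50 came from four-parameter curve fitting.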
row,SMILES,IC50 [µM]
1,CS(=O)(=O)c1ccc(C(=O)Nc2ccc(Cl)c(-c3ccccn3)c2)c(Cl)c1 [VISMODEGIB],45.8

# Test system: not listed separately
# Experiment: Half life in Sprague-Dawley rat at 5 mg/kg, po by LC/MS/MS analysis
# Assay type: ADME, organism-based
# Settings: in vivo
# How it was run: as §1
row,SMILES,half-life [h]
1,Cc1ccc(CN2CCOCC2)cc1NC(=O)c1ccc(Nc2nccc(-c3ccc(OC(F)(F)F)cc3)n2)cn1,5.56
2,CS(=O)(=O)c1ccc(C(=O)Nc2ccc(Cl)c(-c3ccccn3)c2)c(Cl)c1 [VISMODEGIB],2.46

# Test system: Rattus norvegicus
# Experiment: Apparent volume of distribution in Sprague-Dawley rat at 5 mg/kg, po by LC/MS/MS analysis
# Settings: in vivo
row,SMILES,Vd(app) [L/kg]
1,Cc1ccc(CN2CCOCC2)cc1NC(=O)c1ccc(Nc2nccc(-c3ccc(OC(F)(F)F)cc3)n2)cn1,59.60185

# Test system: not listed separately
# Experiment: AUC (0 to t) in Sprague-Dawley rat at 5 mg/kg, po by LC/MS/MS analysis
# Assay type: ADME, organism-based
# Settings: in vivo
# How it was run: as §1
row,SMILES,AUC(0-t) [µg·h/mL]
1,Cc1ccc(CN2CCOCC2)cc1NC(=O)c1ccc(Nc2nccc(-c3ccc(OC(F)(F)F)cc3)n2)cn1,0.66
2,CS(=O)(=O)c1ccc(C(=O)Nc2ccc(Cl)c(-c3ccccn3)c2)c(Cl)c1 [VISMODEGIB],22.4

# Test system: not listed separately
# Experiment: Antiproliferative activity against human BxPC3 cells after 72 hrs by CellTiter-Glo luminescent cell viability assay
# Assay type: functional, cell-based
# Settings: BXPC-3, 72 h
# How it was run: as §2
row,SMILES,IC50 [µM]
1,CS(=O)(=O)c1ccc(C(=O)Nc2ccc(Cl)c(-c3ccccn3)c2)c(Cl)c1 [VISMODEGIB],48

# Test system: LS174T
# Experiment: Antitumor activity against human LS174T cells xenografted in BALB/C mouse assessed as tumor weight inhibition at 75 mg/kg, bid administered for 10 days measured twice per week
# Assay type: functional
# Settings: 240 h, read-out: TGI
# How it was run: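 Male BALB/c nude mice, 18–20 g, kept under SPF conditions. LS-174T cells at 2.5×10^7 cells/mL were injected s.c. into the right flank, and tumors were grown to about 100 mm3. Mice were randomized, n=6 treated and n=9 vehicle. Oral dosing ran qd or bid for 10 days; vehicle controls got the same volume of solvent. Tumor volume = length×width²/2, measured twice weekly. IR = (control − treated)/control for tumor weight or volume at day 10.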
row,SMILES,inhibition in vivo at 75 mg/kg [%]
1,CS(=O)(=O)c1ccc(C(=O)Nc2ccc(Cl)c(-c3ccccn3)c2)c(Cl)c1 [VISMODEGIB],11.8

# Test system: not listed separately
# Experiment: Mean resident time (0 to t) in Sprague-Dawley rat at 5 mg/kg, po by LC/MS/MS analysis
# Assay type: ADME, organism-based
# Settings: in vivo
# How it was run: as §1
row,SMILES,MRT last [h]
1,Cc1ccc(CN2CCOCC2)cc1NC(=O)c1ccc(Nc2nccc(-c3ccc(OC(F)(F)F)cc3)n2)cn1,4.83
2,CS(=O)(=O)c1ccc(C(=O)Nc2ccc(Cl)c(-c3ccccn3)c2)c(Cl)c1 [VISMODEGIB],3.93

# Test system: not listed separately
# Experiment: Oral bioavailability in Sprague-Dawley rat at 5 mg/kg
# Assay type: ADME, organism-based
# Settings: in vivo
# How it was run: as §1
row,SMILES,bioavailability [%]
1,CS(=O)(=O)c1ccc(C(=O)Nc2ccc(Cl)c(-c3ccccn3)c2)c(Cl)c1 [VISMODEGIB],> 100

# Test system: not listed separately
# Experiment: Antiproliferative activity against human PC3 cells after 72 hrs by CellTiter-Glo luminescent cell viability assay
# Assay type: functional, cell-based
# Settings: PC-3, 72 h
# How it was run: as §2
row,SMILES,IC50 [µM]
1,CS(=O)(=O)c1ccc(C(=O)Nc2ccc(Cl)c(-c3ccccn3)c2)c(Cl)c1 [VISMODEGIB],66.8
